# Experimental data as given in article PMC4532391 (Biochemistry, 2015).
# No end group written: not given here.
# Tests used:
# αMI-domain [1] = target: T1, αMI-domain (Homo sapiens, UniProt P11215); assay type: binding
# [2] = system: αMβ2-expressing HEK293 cells; experiment: Transwell migration of αMβ2-expressing HEK293 cells; assay type: cell-based; conditions: concentration-dependent, 16 h at 37 °C
# How it was run: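 Transwell, 5 μm pores: 3 × 10^5 αMβ2-HEK293 cells in the upper chamber, LL-37 (0.1–2 μg/mL) below, 16 h at 37 °C. Cells on the filter underside are fixed with paraformaldehyde, hematoxylin-stained and counted (mean cells/view ± standard error, ≥3 experiments). Blocking: 15 min pretreatment with 20 μg/mL anti-αM 44a, anti-β2 IB4 or non-inhibitory OKM1, LL-37 at 0.5 μg/mL. Medium-alone control.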
# U937 monocytic cells = experiment: Chemotaxis of U937 cells towards an agarose drop on coverslips; assay type: cell-based, human; conditions: agarose gel with 15 μg/mL LL-37; 2 h at 37 °C
# How it was run: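 U937 cells on 22 × 22 mm coverslips. A 10 μL drop of 1% agarose in HBSS, with LL-37 at 15 μg/mL final, sits ~1.5 mm from one corner; a control agarose drop sits in the opposite corner; both polymerise 5 min. Coverslips are submerged in RPMI 1640/10% FBS. 5 × 10^4 cells are loaded centrally, then 2 h at 37 °C, 5% CO2. Migration photographed at 2 mm intervals (20× objective); blocking variant uses anti-αM mAb 44a.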
# [3] = system: macrophages isolated from αMβ2-deficient mice; experiment: Transwell migration of thioglycolate-elicited peritoneal macrophages; assay type: cell-based; conditions: 90 min, LL-37 1 μg/mL, fMLP 100 nM
# How it was run: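 Thioglycolate-elicited peritoneal monocyte/macrophages from wild-type and αMβ2-deficient mice, purified by anti-F4/80-PE selection. Placed in Transwell inserts with chemoattractant below: LL-37 1 μg/mL or fMLP 100 nM. Allowed to migrate 90 min.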
# αMβ2 on neutrophils = experiment: Flow cytometry of the activation-dependent CBRM1/5 epitope on neutrophils; assay type: cell-based, human
# How it was run: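 Human blood neutrophils, isolated sterilely, at 10^6 per 0.1 mL in HBSS/0.1% BSA. Exposed 5 min at 22 °C to LL-37 (0.5–10 μg/mL) or fMLP (200 nM). Then Alexa 488-conjugated activation-dependent mAb CBRM1/5, 30 min on ice. Epitope-positive cells counted by flow cytometry. Some samples pretreated with NIF (1 μg/mL) before LL-37 at 4 or 10 μg/mL.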
# αMI-domain [4] = target: T1, αMI-domain; conditions: covalently coupled to the cellulose membrane; cited from earlier work
# T1 sequence (P11215 139-331): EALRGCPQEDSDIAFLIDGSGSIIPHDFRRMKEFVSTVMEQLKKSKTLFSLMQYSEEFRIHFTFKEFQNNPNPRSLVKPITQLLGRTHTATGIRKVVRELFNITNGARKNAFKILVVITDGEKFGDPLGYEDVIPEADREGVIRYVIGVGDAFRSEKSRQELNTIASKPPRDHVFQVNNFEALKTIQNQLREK
Molecule,IC50 (αMI-domain [1]),further results
CC(C)C[C@H](NC(=O)[C@H](CC(C)C)NC(=O)[C@H](CCCNC(=N)N)NC(=O)[C@@H](N)CC(N)=O)C(=O)N[C@@H](CC(C)C)C(=O)N[C@H](C(=O)NCC(=O)O)[C@@H](C)O [NRLLLTG],110 ± 16 µM,–
ARLPIWF [ARLPIWF],17 ± 3 µM,–
GRLPMPW [GRLPMPW],36 ± 7 µM,–
LLGDFFRKSKEKIGKEFKRIVQRIKDFLRNLVPRTES [LL-37],–,"LL-37 concentrations at which migration occurred [2]: 0.1 to 2 µg/mL; chemotactic response of U937 cells (U937 monocytic cells): induced a chemotactic response; migration of macrophages from αMβ2-deficient mice [3]: did not induce migration; number of cells expressing the activation epitope compared with fMLP (αMβ2 on neutrophils; 10 μg/mL LL-37 versus fMLP 200 nM): slightly higher; expression of the CBRM1/5 activation epitope on neutrophils (αMβ2 on neutrophils; LL-37 0.5–10 μg/mL, 5 min at 22 °C, mAb CBRM1/5-Alexa 488, FACS): induced expression of the CBRM1/5 epitope in a concentration-dependent manner"
LQLRFPRFV [LQLRFPRFV],10.5 ± 1.6 µM,–
QVLRIRKRA [QVLRIRKRA],8.4 ± 0.5 µM,–
RKLRSLWRR [RKLRSLWRR],2.5 ± 0.2 µM,–
SSVKKYRPKYCGS [CCN1-H2],–,αMI-domain binding of the cellulose-coupled peptide (αMI-domain [4]): bound the αMI-domain
SVNKYRGTAGNA [SVNKYRGTAGNA],93 ± 11 µM,–
TMKIIPFNRLTIG [P2-C],30 ± 2.5 µM,–
YSMKKTTMKIIPFNRLTIG [P2],–,αMI-domain binding of the cellulose-coupled peptide (αMI-domain [4]): bound the αMI-domain
fMLP,–,migration of macrophages from αMβ2-deficient mice [3]: migrated
